Key:
[1] = biological target: NaV1.5 F1760A (Homo sapiens, UniProt Q14524, F1760A); experiment: Whole-cell patch-clamp of NaV1.5 F1760A mutant in HEK293T cells; assay type: cell-based; settings: HEK-293T, read-out: inhibition rate, NaV1.5 F1760A
[2] = biological target: NaV1.5 channels (Homo sapiens, UniProt Q14524); experiment: Whole-cell patch-clamp recording of NaV1.5 currents in HEK293T cells; assay type: cell-based; settings: HEK-293T, read-out: inhibition rate, NaV1.5 WT, 100 μM
[3] = tested on: zebrafish larvae; experiment: ISO-induced tachycardia model in zebrafish larvae; assay type: in vivo; settings: 100 μM; 10 μM ISO 100 min; zebrafish larvae 3–4 dpf
[4] = tested on: Na+ current in primary ventricular myocytes; experiment: Voltage-gated Na+ current in rat primary ventricular myocytes; assay type: cell-based; settings: 10 µM; rat primary cardiomyocytes; 365 vs 480 nm
How it was run: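 Ventricular myocytes from 1–2-day-old Sprague-Dawley rats, dissociated with 0.05% trypsin and 0.1% collagenase II, with fibroblasts removed by 2 h pre-plating. Cultured in DMEM with 10% FBS at 37 °C. Whole-cell voltage clamp followed the HEK293T Na+ protocol (hold −120 mV, 50 ms step to −20 mV).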

[5] = tested on: zebrafish larvae; experiment: Heart rate recording in zebrafish larvae; assay type: in vivo; settings: 10 μM
[6] = biological target: NaV1.5 V405A (Homo sapiens, UniProt Q14524, V405A); experiment: Whole-cell patch-clamp of NaV1.5 V405A mutant in HEK293T cells; assay type: cell-based; settings: HEK-293T, read-out: inhibition rate, NaV1.5 V405A

Chain of NaV1.5 channels (Q14524 whole entry): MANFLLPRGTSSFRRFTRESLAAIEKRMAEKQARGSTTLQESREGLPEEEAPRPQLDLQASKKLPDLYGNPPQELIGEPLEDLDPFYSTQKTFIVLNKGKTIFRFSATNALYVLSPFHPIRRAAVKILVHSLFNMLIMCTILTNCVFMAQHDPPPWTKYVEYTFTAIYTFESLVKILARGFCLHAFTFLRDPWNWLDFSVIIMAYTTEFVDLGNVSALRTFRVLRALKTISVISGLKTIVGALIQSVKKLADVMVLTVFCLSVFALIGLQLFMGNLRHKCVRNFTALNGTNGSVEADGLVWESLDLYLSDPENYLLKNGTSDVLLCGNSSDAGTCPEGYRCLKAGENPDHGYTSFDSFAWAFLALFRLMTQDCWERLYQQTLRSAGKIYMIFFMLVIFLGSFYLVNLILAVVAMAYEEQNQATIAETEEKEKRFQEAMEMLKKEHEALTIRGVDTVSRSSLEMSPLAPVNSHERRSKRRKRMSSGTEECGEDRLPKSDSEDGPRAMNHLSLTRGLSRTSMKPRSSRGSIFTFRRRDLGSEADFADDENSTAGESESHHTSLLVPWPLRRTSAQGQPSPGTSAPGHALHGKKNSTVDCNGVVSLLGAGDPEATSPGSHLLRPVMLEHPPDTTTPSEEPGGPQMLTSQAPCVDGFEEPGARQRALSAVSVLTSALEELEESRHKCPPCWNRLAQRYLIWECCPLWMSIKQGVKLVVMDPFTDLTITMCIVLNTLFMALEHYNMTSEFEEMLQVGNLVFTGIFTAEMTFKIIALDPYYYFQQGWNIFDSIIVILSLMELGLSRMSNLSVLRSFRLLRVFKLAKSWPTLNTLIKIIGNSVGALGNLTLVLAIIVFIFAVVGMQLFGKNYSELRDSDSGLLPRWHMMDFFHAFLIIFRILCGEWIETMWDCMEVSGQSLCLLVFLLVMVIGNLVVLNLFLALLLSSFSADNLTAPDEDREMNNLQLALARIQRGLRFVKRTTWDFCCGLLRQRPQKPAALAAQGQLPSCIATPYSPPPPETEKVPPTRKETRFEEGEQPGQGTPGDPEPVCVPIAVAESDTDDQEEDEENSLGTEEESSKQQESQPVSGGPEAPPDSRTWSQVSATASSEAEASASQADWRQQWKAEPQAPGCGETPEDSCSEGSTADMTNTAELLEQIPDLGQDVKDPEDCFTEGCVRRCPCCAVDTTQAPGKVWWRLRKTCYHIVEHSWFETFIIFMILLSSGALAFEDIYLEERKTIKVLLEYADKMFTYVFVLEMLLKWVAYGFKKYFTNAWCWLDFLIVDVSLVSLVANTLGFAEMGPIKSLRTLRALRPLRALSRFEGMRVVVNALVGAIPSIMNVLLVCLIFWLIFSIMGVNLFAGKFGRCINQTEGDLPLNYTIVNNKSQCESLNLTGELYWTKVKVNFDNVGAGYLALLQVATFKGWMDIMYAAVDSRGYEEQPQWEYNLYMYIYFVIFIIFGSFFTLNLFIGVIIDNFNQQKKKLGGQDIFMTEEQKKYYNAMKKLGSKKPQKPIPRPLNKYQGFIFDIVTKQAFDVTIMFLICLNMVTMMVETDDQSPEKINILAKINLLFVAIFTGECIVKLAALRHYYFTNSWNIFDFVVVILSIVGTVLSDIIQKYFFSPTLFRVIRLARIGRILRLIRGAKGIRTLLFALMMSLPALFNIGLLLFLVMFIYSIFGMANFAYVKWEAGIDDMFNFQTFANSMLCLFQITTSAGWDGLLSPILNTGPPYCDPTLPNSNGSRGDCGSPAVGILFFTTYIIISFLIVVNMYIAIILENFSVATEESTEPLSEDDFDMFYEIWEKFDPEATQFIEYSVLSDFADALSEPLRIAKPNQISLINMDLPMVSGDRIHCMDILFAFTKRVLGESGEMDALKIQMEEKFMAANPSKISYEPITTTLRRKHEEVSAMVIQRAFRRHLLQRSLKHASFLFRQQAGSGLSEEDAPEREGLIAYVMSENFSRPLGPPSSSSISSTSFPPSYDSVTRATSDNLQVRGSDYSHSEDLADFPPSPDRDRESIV
Chain of NaV1.5 F1760A (Q14524 whole entry F1760A): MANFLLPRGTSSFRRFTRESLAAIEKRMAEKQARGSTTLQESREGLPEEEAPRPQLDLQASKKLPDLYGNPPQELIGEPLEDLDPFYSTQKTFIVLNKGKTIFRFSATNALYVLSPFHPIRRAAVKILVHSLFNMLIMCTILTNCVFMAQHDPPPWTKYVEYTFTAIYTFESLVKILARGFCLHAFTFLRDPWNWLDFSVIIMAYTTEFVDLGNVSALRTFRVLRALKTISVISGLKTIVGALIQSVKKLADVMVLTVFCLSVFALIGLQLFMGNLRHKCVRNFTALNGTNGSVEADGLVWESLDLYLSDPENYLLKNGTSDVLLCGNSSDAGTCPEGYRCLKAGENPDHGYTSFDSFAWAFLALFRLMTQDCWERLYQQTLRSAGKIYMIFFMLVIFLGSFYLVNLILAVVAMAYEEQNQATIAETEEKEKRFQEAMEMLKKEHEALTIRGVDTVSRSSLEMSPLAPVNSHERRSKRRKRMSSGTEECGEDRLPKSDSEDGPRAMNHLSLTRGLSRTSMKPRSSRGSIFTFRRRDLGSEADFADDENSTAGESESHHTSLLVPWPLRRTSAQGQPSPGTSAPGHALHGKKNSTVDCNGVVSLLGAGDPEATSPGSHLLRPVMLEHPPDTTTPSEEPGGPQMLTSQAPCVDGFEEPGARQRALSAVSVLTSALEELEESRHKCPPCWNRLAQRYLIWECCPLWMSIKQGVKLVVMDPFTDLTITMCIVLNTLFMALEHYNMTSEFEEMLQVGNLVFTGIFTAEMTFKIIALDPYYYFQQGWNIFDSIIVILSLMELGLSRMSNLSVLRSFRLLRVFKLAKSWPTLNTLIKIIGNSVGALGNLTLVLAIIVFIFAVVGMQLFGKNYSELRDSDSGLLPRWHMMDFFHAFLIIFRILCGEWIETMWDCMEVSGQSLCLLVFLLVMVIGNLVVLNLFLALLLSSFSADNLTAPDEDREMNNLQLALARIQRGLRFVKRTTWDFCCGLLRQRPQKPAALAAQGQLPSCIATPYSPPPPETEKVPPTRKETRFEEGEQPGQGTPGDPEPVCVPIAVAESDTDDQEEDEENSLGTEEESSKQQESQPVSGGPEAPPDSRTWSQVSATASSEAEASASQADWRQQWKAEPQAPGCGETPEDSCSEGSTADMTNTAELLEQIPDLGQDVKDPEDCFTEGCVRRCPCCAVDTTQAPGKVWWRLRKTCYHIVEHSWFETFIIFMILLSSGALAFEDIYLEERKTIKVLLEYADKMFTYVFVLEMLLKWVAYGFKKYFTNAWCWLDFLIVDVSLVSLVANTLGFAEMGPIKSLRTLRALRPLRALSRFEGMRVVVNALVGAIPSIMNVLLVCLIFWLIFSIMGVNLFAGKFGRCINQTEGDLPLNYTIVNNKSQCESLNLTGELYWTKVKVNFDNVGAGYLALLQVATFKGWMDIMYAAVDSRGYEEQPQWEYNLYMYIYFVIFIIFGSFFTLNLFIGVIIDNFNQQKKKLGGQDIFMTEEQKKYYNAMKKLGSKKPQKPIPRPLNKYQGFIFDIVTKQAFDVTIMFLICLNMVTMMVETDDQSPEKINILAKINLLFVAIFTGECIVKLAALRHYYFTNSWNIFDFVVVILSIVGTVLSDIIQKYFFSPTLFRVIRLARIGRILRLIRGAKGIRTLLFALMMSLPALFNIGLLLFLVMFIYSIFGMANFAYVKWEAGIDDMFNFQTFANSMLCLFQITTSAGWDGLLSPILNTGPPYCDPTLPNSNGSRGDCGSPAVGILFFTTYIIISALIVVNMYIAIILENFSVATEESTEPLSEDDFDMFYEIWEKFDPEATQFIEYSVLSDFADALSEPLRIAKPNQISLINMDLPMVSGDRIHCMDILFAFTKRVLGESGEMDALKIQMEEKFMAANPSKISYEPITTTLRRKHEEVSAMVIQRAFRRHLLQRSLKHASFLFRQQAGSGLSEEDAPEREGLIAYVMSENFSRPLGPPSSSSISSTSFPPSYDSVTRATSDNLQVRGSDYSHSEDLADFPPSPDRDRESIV

## C=C[C@H]1C[N@@]2CC[C@H]1C[C@@H]2[C@@H](O)c1ccnc2ccc(OC)cc12 [Quinidine, quinidine]
[1]
  inhibition at 100 µM: 32.6 ± 1.8%
[2]
  inhibition at 100 µM: 77.6 ± 3.2%
[3]
  effect on heart rate in ISO-pretreated larvae: markedly attenuate heart rate
[4]
  photoswitching efficacy (optical control), Na+ current: 0.8 ± 0.8%
[5]; soaking 1-[…] in the dark, zebrafish larvae 2 dpf
  heart rate normalized to control in dark: 90.8 ± 1.4%
[5]; 365 nm followed by 480 nm illumination, 5 min each
  heart rate normalized to control in dark: 91.6 ± 1.3%
[5]; after 365 nm illumination for 5 min
  heart rate normalized to control in dark: 93.9 ± 0.9%
[6]
  inhibition at 100 µM: 51.2 ± 2.3%
